Laboratory results: ChEMBL document CHEMBL2040734, “Benzothiazoles: search for anticancer agents” (2012)

How the values were obtained:
Assay type in all cases: functional
SNB-75 = test: Cytotoxicity against human SNB75 cells assessed as cell growth at 10 uM after 48 hrs by sulforhodamine B assay; details: SNB-75, 48 h, read-out: Activity
SW-620 = test: Cytotoxicity against human SW620 cells assessed as cell growth at 10 uM after 48 hrs by sulforhodamine B assay; details: SW-620, 48 h, read-out: Activity
NCI-H322M = test: Cytotoxicity against human NCI-H322M cells assessed as cell growth at 10 '-5 M after 48 hrs by sulforhodamine B assay; details: read-out: Activity
RPMI-8226 = test: Cytotoxicity against human RPMI8226 cells assessed as cell growth at 100 uM after 48 hrs by sulforhodamine B assay; details: RPMI-8226, 48 h, read-out: Activity
PC-3 = test: Cytotoxicity against human PC3 cells assessed as cell growth at 1 uM after 48 hrs by sulforhodamine B assay; details: PC-3, 48 h, read-out: Activity
SNB-19 = test: Cytotoxicity against human SNB19 cells assessed as cell growth at 10 '-5 M after 48 hrs by sulforhodamine B assay; details: SNB-19, 48 h, read-out: Activity
T47D = test: Cytotoxicity against human T47D cells assessed as cell growth at 100 uM after 48 hrs by sulforhodamine B assay; details: read-out: Activity
[1] = Cytotoxicity against human Hs 578T cells assessed as cell growth at 10 uM after 48 hrs by sulforhodamine B assay; details: read-out: Activity
Outline: (§1)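 Five-dose NCI panel run at 0.01, 0.1, 1, 10 and 100 µM. Cells were in RPMI 1640 with 5% FBS and 2 mM L-glutamine, seeded at 5000–40,000 cells/well and pre-incubated 24 h. Drug was diluted from a DMSO stock into medium with 50 µg/ml gentamicin. Exposure was 48 h at 37 °C, 5% CO2. Cells were fixed with cold TCA and stained with 0.4% SRB, read at 515 nm. Percent growth came from time-zero, control and test absorbances.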

A549 = test: Cytotoxicity against human A549 cells assessed as cell growth at 10 uM after 48 hrs by sulforhodamine B assay; details: A549, 48 h, read-out: Activity
Outline: (§2)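 NCI-60 five-dose screen. Cells were grown in RPMI 1640 with 5% FBS and 2 mM L-glutamine and preincubated 24 h. Compound (DMSO stock) was tested at 0.01, 0.1, 1, 10 and 100 µM for 48 h at 37 °C. Cells were fixed in situ with cold TCA (final 10%) and stained with 0.4% SRB. A515 was read, and percent growth was calculated against time-zero and control plates.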

SK-MEL-28 [2] = test: Cytotoxicity against human SK-MEL-28 cells assessed as cell growth at 10 uM after 48 hrs by sulforhodamine B assay; details: SK-MEL-28, 48 h, read-out: Activity
UACC-62 = test: Growth inhibition of human UACC62 cells after 48 hrs by sulforhodamine B assay; details: UACC-62, 48 h; for CC50: read-out: LC50 (the source's name)
Outline: (§3)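 Adherent NCI-60 lines were grown in RPMI 1640 with 5% FBS and 2 mM L-glutamine, plated at 5000–40,000 cells/well and preincubated 24 h. They were then exposed to five concentrations (0.01–100 µM, from a DMSO stock) for 48 h at 37 °C, 5% CO2. Cells were fixed with cold TCA (10% final, 60 min, 4 °C) and stained with 0.4% SRB. Dye was solubilized in 10 mM Tris base and A515 read. GI50 was derived from time-zero, control and treated absorbances.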

MCF7 = test: Cytotoxicity against human MCF7 cells assessed as cell growth at 1 uM after 48 hrs by sulforhodamine B assay; details: MCF7, 48 h, read-out: Activity
HCT-15 = test: Cytotoxicity against human HCT15 cells assessed as cell growth at 10 uM after 48 hrs by sulforhodamine B assay; details: HCT-15, 48 h, read-out: Activity; outline: as §1
OVCAR-3 = test: Cytotoxicity against human OVCAR3 cells assessed as cell growth at 0.01 uM after 48 hrs by sulforhodamine B assay; details: OVCAR-3, 48 h, read-out: Activity
A498 = test: Cytotoxicity against human A498 cells assessed as cell growth at 1 uM after 48 hrs by sulforhodamine B assay; details: A498, 48 h, read-out: Activity; outline: as §2
SK-MEL-28 [3] = test: Cytotoxicity against human SK-MEL-28 cells assessed as cell growth at 0.1 uM after 48 hrs by sulforhodamine B assay; details: SK-MEL-28, 48 h, read-out: Activity
SK-MEL-2 = test: Cytotoxicity against human SK-MEL-2 cells assessed as cell growth at 0.01 uM after 48 hrs by sulforhodamine B assay; details: SK-MEL-2, 48 h, read-out: Activity
HCC 2998 = test: Cytotoxicity against human HCC2998 cells assessed as cell growth at 1 uM after 48 hrs by sulforhodamine B assay; details: HCC 2998, 48 h, read-out: Activity; outline: as §1
OVCAR-8 = test: Growth inhibition of human OVCAR8 cells after 48 hrs by sulforhodamine B assay; details: OVCAR-8, 48 h; outline: as §3
HCT-116 = test: Growth inhibition of human HCT116 cells after 48 hrs by sulforhodamine B assay; details: HCT-116, 48 h; for CC50: read-out: LC50 (the source's name); outline: as §3
RXF 393 = test: Cytotoxicity against human RXF393 cells assessed as cell growth at 0.01 uM after 48 hrs by sulforhodamine B assay; details: RXF 393, 48 h, read-out: Activity
NCI-H23 [4] = test: Cytotoxicity against human NCI-H23 cells assessed as cell growth at 0.01 uM after 48 hrs by sulforhodamine B assay; details: NCI-H23, 48 h, read-out: Activity
UO-31 = test: Growth inhibition of human UO31 cells after 48 hrs by sulforhodamine B assay; details: UO-31, 48 h; for CC50: read-out: LC50 (the source's name); outline: as §3
LOX IMVI = test: Cytotoxicity against human LOXIMVI cells assessed as cell growth at 0.1 uM after 48 hrs by sulforhodamine B assay; details: read-out: Activity
SK-OV-3 = test: Cytotoxicity against human SKOV3 cells assessed as cell growth at 10 '-5 M after 48 hrs by sulforhodamine B assay; details: SK-OV-3, 48 h, read-out: Activity
NCI-H23 [5] = test: Cytotoxicity against human NCI-H23 cells assessed as cell growth at 100 uM after 48 hrs by sulforhodamine B assay; details: NCI-H23, 48 h, read-out: Activity
COLO 205 = test: Cytotoxicity against human COLO205 cells assessed as cell growth at 0.1 uM after 48 hrs by sulforhodamine B assay; details: COLO 205, 48 h, read-out: Activity; outline: as §2
IGROV-1 = test: Cytotoxicity against human IGROV1 cells assessed as cell growth at 0.1 uM after 48 hrs by sulforhodamine B assay; details: IGROV-1, 48 h, read-out: Activity
HT-29 = test: Growth inhibition of human HT-29 cells after 48 hrs by sulforhodamine B assay; details: HT-29, 48 h; outline: as §3
M14 = test: Cytotoxicity against human M14 cells assessed as cell growth at 100 uM after 48 hrs by sulforhodamine B assay; details: M14, 48 h, read-out: Activity

Compound	growth at 10 µM (SNB-75) [%]	growth at 10 µM (SW-620) [%]	growth at 10 µM (NCI-H322M) [%]	growth at 100 µM (RPMI-8226) [%]	growth at 1 µM (PC-3) [%]	growth at 10 µM (SNB-19) [%]	growth at 100 µM (T47D) [%]	growth at 10 µM [1] [%]	growth at 10 µM (A549) [%]	growth at 10 µM (SK-MEL-28 [2]) [%]	GI50 (UACC-62) [nM]	TGI (UACC-62) [nM]	CC50 (UACC-62) [µM]	growth at 1 µM (MCF7) [%]	growth at 10 µM (HCT-15) [%]	growth at 0.01 µM (OVCAR-3) [%]	growth at 1 µM (A498) [%]	growth at 0.1 µM (SK-MEL-28 [3]) [%]	growth at 0.01 µM (SK-MEL-2) [%]	growth at 1 µM (HCC 2998) [%]	also measured
Cc1ccc2nc(Nc3c(C)cccc3C)sc2c1	36	22	71	73	68	59.5	46	40	44	45	1150	> 100000	> 100	53	23	101	53	92	94	70	GI50 (OVCAR-8): 57.9 µM; TGI (OVCAR-8): > 100000 nM; CC50 (OVCAR-8; read-out: LC50 (the source's name)): > 100 µM; GI50 (HCT-116): 2300 nM; TGI (HCT-116): > 100000 nM; CC50 (HCT-116): > 100 µM; growth at 0.01 µM (RXF 393): 94%; growth at 0.01 µM (NCI-H23 [4]): 94%; TGI (UO-31): > 100000 nM; CC50 (UO-31): > 100 µM; growth at 0.1 µM (LOX IMVI): 93%; growth at 10 µM (SK-OV-3): 47.1%; growth at 100 µM (NCI-H23 [5]): 65%; growth at 0.1 µM (COLO 205): 112%; growth at 0.1 µM (IGROV-1): 108%; GI50 (HT-29): 629 nM; LC50 (concentration killing 50% of cells) (HT-29): > 100 µM; TGI (HT-29): > 100000 nM; growth at 100 µM (M14): 53%
Clc1cccc(Cl)c1Nc1nc2cccc(Cl)c2s1	-32	-86	9.8	-13	38	13.8	-64	-41	-65	-86	1010	2370	5.55	46	-85	98	26	94	98	70	GI50 (OVCAR-8): 1.15 µM; TGI (OVCAR-8): 2830 nM; GI50 (HCT-116): 1010 nM; TGI (HCT-116): 2190 nM; CC50 (HCT-116): 4.75 µM; growth at 0.01 µM (RXF 393): 94%; growth at 0.01 µM (NCI-H23 [4]): 95%; GI50 (UO-31): 161 nM; TGI (UO-31): 1670 nM; CC50 (UO-31): 4.44 µM; growth at 0.1 µM (LOX IMVI): 89%; growth at 10 µM (SK-OV-3): 6.87%; growth at 100 µM (NCI-H23 [5]): -58%; growth at 0.1 µM (COLO 205): 94%; growth at 0.1 µM (IGROV-1): 103%; GI50 (HT-29): 1290 nM; LC50 (concentration killing 50% of cells) (HT-29): 6.97 µM; TGI (HT-29): 2990 nM; growth at 100 µM (M14): -56%
